The text below walks through data of ChEMBL document CHEMBL1914453, “1,1-Diarylalkenes as anticancer agents: dual inhibitors of tubulin polymerization and phosphodiesterase 4” (Bioorg Med Chem, 2011).

The test system of series [1] is Plasma. Nature of the series: Stability in human plasma assessed as formation of (E/Z)-3-(3-Amino-4-methoxyphenyl)-3-(3-ethoxy-4- methoxyphenyl)acrylonitrile by LC-MS/MS analysis. It is filed as ADME, cell-free. In a few lines: (§1)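 Analogs were incubated in human plasma at 37 °C and sampled at 0, 0.5, 1, 2, 3, 4, 6, 8 and 24 h. Samples were quenched in acetonitrile with 0.1% formic acid and internal standard, centrifuged, and analysed by LC–MS/MS in MRM mode on a C18 monolithic column with an aqueous acetonitrile/0.1% formic acid gradient. Percentage remaining was taken from analyte/IS peak-area ratios relative to time zero.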

Series [2] in a line: Solubility of the compound at pH 7.4 after 4 hrs by UV-Vis spectrophotometry. It is filed as physicochemical. Particulars: buffer. In a few lines: (§2)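 A suspension of about 1 mg/mL (0.5 mL) in pH 5.0 or pH 7.4 buffer was stirred at 400 rpm for 4 h and then filtered. Concentration was determined by UV-vis plate reading (200–400 nm) against standard curves for each compound. Replicate measurements were made at pH 5.0.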

Series [3] is described as follows: Stability in human plasma assessed as half life by LC-MS/MS analysis. It is filed as ADME, cell-free. In a few lines: as §1
Series [4] is described as follows: Inhibition of tubulin polymerization at 5 uM after 60 mins by spectrophotometry.
Another series has as its target Phosphodiesterase 4 (Homo sapiens, UniProt P27815+Q08499+Q07343+Q08493). Nature of the series: Inhibition of human PDE4 expressed in U937 cells using [3H]cAMP as substrate after 30 mins. Conditions: u-937. In a few lines:
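PDE4 was purified from U937 human monocytic cells by gel filtration. Reactions ran in 50 mM Tris–HCl pH 7.5 with 5 mM MgCl₂, 1 µM cAMP and 10 nM [³H]-cAMP for 30 min at 30 °C. They were stopped by boiling, treated with snake venom (1 mg/ml) and separated on ion-exchange resin. Substrate consumption stayed below 15%. IC50 values are means of at least three determinations, with SEM.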

A short description of series [5]: Solubility of the compound at pH 5 after 4 hrs by UV-Vis spectrophotometry. Type of series: physicochemical. Conditions: buffer. In a few lines: as §2
The next series deals with Mus musculus. Nature of the series: Toxicity in SCID mouse xenografted with human HCT116 cells assessed as reduction in body weight at 20 mg/kg, ip once daily measured after day 19 relative to control. Particulars: in vivo. Also on record: dose 20 mg/kg, route intraperitoneal; scale not given: the % may be the effect or the level left. It is filed as organism-based, HCT-116. In a few lines:
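SCID mice carrying s.c. HCT-116 tumors were dosed ip at 20 mg/kg once daily in CMC-Tween vehicle (0.5% carboxymethylcellulose, 0.25% Tween 80) from day 8. Health was monitored daily and body weights were compared with the vehicle group.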

In the next series the test system is PBMC. Description: Inhibition of LPS-induced TNFalpha production in human PBMC preincubated 1 hr prior to LPS stimulation measured after 18 to 20 hrs by ELISA. It is filed as functional, cell-based. In a few lines: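 PBMC were isolated by Ficoll-Hypaque density centrifugation and plated at 2 × 10⁵ cells in triplicate. Compounds in DMSO (0.25% final) were added 1 h before stimulation with LPS from S. abortus equi at 1 ng/ml. After 18–20 h at 37 °C in 5% CO₂, supernatant TNF-α was measured by ELISA. IC50 values are means of at least three determinations.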

For series [6], the system named is HCT-116. Nature of the series: Cytotoxicity against human HCT116 cells assessed as reduction of [3H]thymidine incorporation after 72 hrs by scintillation counting. It is filed as functional, cell-based. In a few lines: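 HCT-116 cells were seeded 24 h before compound and treated with serial dilutions in triplicate for 72 h at 37 °C. [³H]thymidine (1 µCi per well) was added for the last 6 h, and incorporation was read by scintillation counting. IC50 came from nonlinear sigmoidal regression (top 100%, bottom 0%, variable slope). Values are means of at least three independent determinations, with SEM from the individual IC50s.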

Series [7] is described as follows: Inhibition of tubulin polymerization at 10 uM after 60 mins by spectrophotometry.
Series [8] concerns HCT-116. Description: Antitumor activity against human HCT116 cells xenografted in SCID mouse assessed as tumor growth inhibition at 20 mg/kg, ip once daily measured twice weekly relative to control. Particulars: HCT-116, ip, 24 h, read-out: GI.
For series [9], the system named is HCT-116. Description: Antitumor activity against human HCT116 cells xenografted in SCID mouse assessed as reduction in tumor volume at 20 mg/kg, ip qd measured twice weekly relative to control. It is filed as functional. Particulars: route intraperitoneal. Also on record: scale not given: the % may be the effect or the level left. In a few lines: (§3)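 Female SCID mice, 6–8 weeks old, inoculated s.c. in the right hind leg with 2 × 10⁶ HCT-116 cells in sterile PBS. On day 8, mice with 75–125 mm³ tumors were randomized and dosed ip in CMC-Tween vehicle (0.5% carboxymethylcellulose, 0.25% Tween 80 in water). Tumors were measured twice weekly by caliper, volume W² × L / 2, and compared with vehicle.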

Series [10] in a line: Ratio of IC50 for human PDE4 expressed in U937 cells to IC50 for human HCT116 cells. Also on record: species or system HCT-116.
The test system of series [11] is HCT-116. Nature of the series: Antitumor activity against human HCT116 cells xenografted in SCID mouse assessed as tumor growth inhibition at 5 mg/kg, ip once every 4 days measured twice weekly relative to control. Type of series: functional. Particulars: HCT-116, ip, 96 h, route intraperitoneal, read-out: GI. In a few lines:
as §3

In series [12] the test system is Plasma. Nature of the series: Stability in human plasma assessed as formation of (E/Z)-3-(3-Ethoxy-4-methoxyphenyl)-3-(3-hydroxy-4- methoxyphenyl)acrylonitrile […] by LC-MS/MS analysis. Conditions: 20 min. It is filed as ADME, cell-free.

In the case of `CCOc1cc(C(=CC#N)c2ccc(OC)c(NC(=O)CN)c2)ccc1OC.Cl`, in the series with Plasma [1], the Stability result is reported as “Stable”. Besides, the solubility at 4 h was 205 µg/mL in series [2] and 356 µg/mL in series [5]. Moreover, in series [3], the half-life is 56 h. For the same compound, the inhibition in [4] worked out at 59%; in series [7] it was 70%. Further, the IC50 at Phosphodiesterase 4 worked out at 400 nM; with PBMC, 31 nM; in the series on HCT-116 [6], 93 nM. Also, the Activity in the series with Mus musculus came to 15%. Further, the inhibition in vivo at 20 mg/kg in the series with HCT-116 [8] amounted to 64%.
Take `CCOc1cc(C(=CC#N)c2ccc(OC)c(NC(=O)[C@H](C)N)c2)ccc1OC.Cl`: the Stability entry with Plasma [1] is given as “Stable”. Moreover, the results for the solubility at 4 h in [2] and in [5] were 405 µg/mL and 1040 µg/mL, respectively. Also, the half-life in series [3] is 27 h. Further, the IC50 came out at 150 nM at Phosphodiesterase 4, 27 nM with PBMC and 40 nM with HCT-116 [6].
As to `CCOc1cc(C(=CC#N)c2ccc(OC)c(N)c2)ccc1OC`, the solubility at 4 h in series [2] and in series [5] was less than 3 µg/mL throughout. The inhibition in [4] stood at 65%; in [7] it was 76%. The IC50 against Phosphodiesterase 4 turned out to be 47 nM; with PBMC, 31 nM; in the series with HCT-116 [6], 19 nM.
`CCOc1cc(C(=CC#N)c2cc(OC)cc(OC)c2)ccc1OC`: the figures for the inhibition in series [4] and in series [7] were 48% and 59%, respectively. Also, the values for the IC50 against Phosphodiesterase 4, with PBMC and with HCT-116 [6] were 54 nM, 43 nM and 34 nM, respectively. In addition, the Activity with HCT-116 [9] stood at 16%.
With `COc1cc(OC)cc(C(=C(C)C)c2ccc(OC)c(O)c2)c1`, the “Ratio IC50” value in [10] came to 10. Moreover, the IC50 at Phosphodiesterase 4 was greater than 10000 nM; with PBMC, 7000 nM; in the series with HCT-116 [6], 970 nM.
For `CCc1c2c(nc3ccc(OC(=O)N4CCC(N5CCCCC5)CC4)cc13)-c1cc3c(c(=O)n1C2)COC(=O)[C@]3(O)CC` [IRINOTECAN], the inhibition in vivo at 5 mg/kg with HCT-116 [11] amounted to 85%.
As for `CCOc1cc(C(=CC#N)c2ccc(OC)c(OC(=O)CN)c2)ccc1OC.Cl`, the IC50 against Phosphodiesterase 4 worked out at 49 nM; with PBMC it was 58 nM; with HCT-116 [6], 19 nM. Moreover, in the series on Plasma [12], the Stability result was “Unstable”.
